Experimental findings from ChEMBL document CHEMBL4219150, “Fragment-Based Approach to Targeting Inosine-5'-monophosphate Dehydrogenase (IMPDH) from Mycobacterium tuberculosis” (J Med Chem, 2018) are described below.

For experiment [1], the system named is Mycobacterium tuberculosis. As to the kind of experiment: Antibacterial activity against Mycobacterium tuberculosis after 7 days by Alamar Blue assay. It is filed as functional. The conditions noted are these: 168 h. In outline:
(§1)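 Mtb H37Rv grown to mid-exponential phase in Middlebrook 7H9 with OADC, 0.2% glycerol, 0.05% Tween-80. Compounds in DMSO (1%) tested at 8 concentrations; rifampin and isoniazid as positive controls. ~10^5 bacteria per well, 37°C for 7 d, then Alamar Blue for a further 24 h at 37°C. Fluorescence read at ex 544/em 590 nm. Data normalised to min/max inhibition controls; MIC90 taken from the dose-response curve.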

For experiment [2], the target named is Inosine-5'-monophosphate dehydrogenase (Mycobacterium tuberculosis (strain ATCC 25618 / H37Rv)) (UniProt P9WKI7). As to the kind of experiment: Uncompetitive inhibition of Mycobacterium tuberculosis H37Rv IMPDH assessed as reduction in NADH production preincubated for 5 mins followed by substrate IMP addition at increasing concentration measured for 32 mins in presence of a constant concentration of NAD+ by Lineweaver-Burk plot analysis.
Inosine-5'-monophosphate dehydrogenase (Mycobacterium tuberculosis (strain ATCC 25618 / H37Rv)), sequence (P9WKI7 whole entry): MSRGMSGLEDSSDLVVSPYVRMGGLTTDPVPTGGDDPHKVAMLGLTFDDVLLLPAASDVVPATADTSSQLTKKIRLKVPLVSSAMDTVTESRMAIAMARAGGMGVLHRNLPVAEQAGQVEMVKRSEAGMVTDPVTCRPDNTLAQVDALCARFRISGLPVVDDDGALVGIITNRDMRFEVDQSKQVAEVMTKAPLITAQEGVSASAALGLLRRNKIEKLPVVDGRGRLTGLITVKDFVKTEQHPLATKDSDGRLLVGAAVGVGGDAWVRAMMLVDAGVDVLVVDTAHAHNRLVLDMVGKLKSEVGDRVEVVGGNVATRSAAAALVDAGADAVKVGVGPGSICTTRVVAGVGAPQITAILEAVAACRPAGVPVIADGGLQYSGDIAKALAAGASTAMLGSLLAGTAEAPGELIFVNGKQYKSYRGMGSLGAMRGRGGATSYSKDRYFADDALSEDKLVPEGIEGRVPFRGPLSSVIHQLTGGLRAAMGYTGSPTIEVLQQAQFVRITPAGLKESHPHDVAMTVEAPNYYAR

The test system of experiment [3] is Mycobacterium tuberculosis. Nature of the experiment: Antibacterial activity against Mycobacterium tuberculosis H37Rv assessed as inhibition of bacterial growth after 7 days by alamar blue fluorescence-based broth microdilution assay. The experiment is classed as functional. As to conditions: 168 h. In outline:
as §1

Experiment [4] concerns Mycobacterium tuberculosis. As to the kind of experiment: Antibacterial activity against Mycobacterium tuberculosis. It is filed as functional. In outline:
as §1

Experiment [5] concerns Mycobacterium tuberculosis. Nature of the experiment: Antibacterial activity against Mycobacterium tuberculosis ATCC 27294 after 7 days by broth microdilution method. It is filed as functional. The conditions noted are these: ATCC 27294, 168 h. A general note: Dilution methods test growth across graded concentrations, often in twofold steps.

The structures appear in SMILES notation. Converted amounts (≈) assume the structure as drawn.

In general, MIC refers to the least concentration at which growth counts as inhibited. In turn, `COc1ccc(OC(C)C(=O)Nc2ccc(I)cc2)cc1` (stereo not given) returned an MIC in experiment [1] of 12.5 µM (≈ 4.97 µg/mL). For the same compound, in experiment [2], the alphaKi turned out to be 0.603 µM. In general, MIC90 refers to an inhibitory concentration at the 90% level, which refers to growth in some studies and to a panel of isolates in others. For the compound `CC(Oc1ccc(-c2cn(C)cn2)cc1)C(=O)Nc1nc(-c2ccc(N3CCOCC3)cc2)c[nH]1` (stereo not given), the MIC90 in experiment [3] was not below 50 µM. With `CC(Oc1ccc(-c2cn(C)cn2)cc1)C(=O)Nc1nc(-c2ccc(Br)cc2)c[nH]1` (stereo not given), the MIC90 in experiment [3] is not below 50 µM.

On to `CC(Oc1ccc(-c2cn(C)cn2)cc1)C(=O)Nc1ccc(I)cc1` (stereo not given), for which, in experiment [3], the MIC90 was not below 50 µM. On to `CC(Oc1ccc(-c2cn(C)cn2)cc1)C(=O)Nc1nc(-c2ccccc2)c[nH]1` (stereo not given), for which the MIC90 in experiment [3] is not below 50 µM. For `CC(Oc1ccc(-c2cn(C)cn2)cc1)C(=O)Nc1nc(-c2ccc(Br)cc2)co1` (stereo not given), in experiment [3], the MIC90 is not below 50 µM. In the case of `CC(Oc1ccc(-c2cn(C)cn2)cc1)C(=O)Nc1ccccc1` (stereo not given), the MIC90 in experiment [3] is not below 50 µM. With `O=C(C1CCCCC1)N1CCN(S(=O)(=O)c2ccc3cnccc3c2)CC1`, the minimal inhibitory concentration (MIC) in experiment [4] stood at 1.9 µM (≈ 0.736 µg/mL). In the case of `COc1c(C)c2c(c(O)c1C/C=C(\C)Cn1cc(COC[C@H]3O[C@@H](n4cnc5c(N)ncnc54)[C@H](O)[C@@H]3O)nn1)C(=O)OC2`, 100 µM (≈ 60.9 µg/mL) was the least that counted as inhibitory in experiment [5] (MIC). As to `CC(Oc1ccc(-c2cn(C)cn2)cc1)C(=O)Nc1nc(-c2ccc(I)cc2)c[nH]1` (stereo not given), the MIC90 in experiment [3] is not below 50 µM. Same read-out and setting: to `COc1ccc(-c2c[nH]c(NC(=O)C(C)Oc3ccc(-c4cn(C)cn4)cc3)n2)cc1` (stereo not given) belongs not below 50 µM.

Consider `Cc1n[nH]c(C)c1S(=O)(=O)Nc1ccc2c[nH]nc2c1`, for which, in experiment [4], the MIC was 2 µM (≈ 0.583 µg/mL). In other words, the single-digit micromolar range. Consider `C=C(C)c1cccc(C(C)(C)NC(=O)Nc2ccc(Cl)c(C(=O)N(C)C)c2)c1`, for which the minimal inhibitory concentration (MIC) in experiment [5] was 5 µM (≈ 2 µg/mL). `C[C@H](Oc1ccc(-c2cn(C)cn2)cc1)C(=O)Nc1nc(-c2ccc(Br)cc2)c[nH]1`: the MIC90 in experiment [3] is not below 50 µM.
